Data set [1] in a line: folding enthalpy; higher = less favourable; fluorescence melt of hairpins on a sequencing array, two-state fit. As to conditions: sodium 0.088 M. In outline: (§1)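 To match UV melts, fitted temperatures were raised by 9.35 °C. These fits were bootstrapped two-state models that gave melting temperature and folding enthalpy, combined by inverse variance over four replicates. The input was normalised Cy3 fluorescence of library hairpins with annealed Cy3 and quencher oligos on a sequenced MiSeq flow cell, imaged in 50 mM Na-HEPES pH 8.0, 25 mM NaCl in 2.5 °C steps up to 60 °C.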

Data set [2] can be described thus: melting temperature; fluorescence melt of hairpins on a sequencing array, two-state fit, raised by 9.35 °C to match UV melts. As to conditions: sodium 0.088 M. The method in brief:
as §1

On to GCGATGCGAAAGCGTGGC ((.(.((....)).).)), for which the folding enthalpy in data set [1] is -90.5 kJ/mol. The Tm in data set [2] stood at 54.7 °C.
On the same counts, the results for GCGATGCTCGC ((((...)))) are -59 kJ/mol and 54.9 °C.
Regarding GCGATGTATCGC ((((....)))), the folding enthalpy in data set [1] was -118 kJ/mol. For the same sequence, in data set [2], the Tm worked out at 56.7 °C.
For GCGATTACTCGC ((((....)))), in data set [1], the folding enthalpy is -99.1 kJ/mol. Moreover, the Tm in data set [2] amounted to 49.3 °C.
For GCGATTCCTCGC ((((....)))), the folding enthalpy in data set [1] was -93.7 kJ/mol. Also, the Tm in data set [2] came to 49.5 °C.
On the same counts, the results for GCGATTCTCGC ((((...)))) are -90.9 kJ/mol and 52 °C.
On the same counts, the results for GCGATTTATCGC ((((....)))) are -119 kJ/mol and 68.7 °C.
Consider GCGATTTGTCGC ((((....)))), for which the folding enthalpy in data set [1] was -98.2 kJ/mol. The Tm in data set [2] was determined as 54 °C.
On the same counts, the results for GCGATTTTTCGC ((((....)))) are -114 kJ/mol and 53.1 °C.
On to GCGCAACGAAAGTTACGC (((.(((....))).))), for which the folding enthalpy in data set [1] was -188 kJ/mol. In data set [2], the Tm is 57.5 °C.
In the case of GCGCAACGAAAGTTCCGC (((.(((....))).))), the folding enthalpy in data set [1] was -127 kJ/mol. For the same sequence, in data set [2], the Tm was found to be 49.3 °C.
With GCGCAACGAAAGTTTCGC (((.(((....))).))), the folding enthalpy in data set [1] was -180 kJ/mol. Further, the Tm in data set [2] stood at 52.9 °C.
On the same counts, the results for GCGCACCGAAAGGTACGC (((.(((....))).))) are -177 kJ/mol and 64.3 °C.
As for GCGCACCGAAAGGTCCGC (((.(((....))).))), in data set [1], the folding enthalpy is -158 kJ/mol. For the same sequence, the Tm in data set [2] came to 55.6 °C.
Regarding GCGCACGAAAGTGACGC ((((((....))).))), in data set [1], the folding enthalpy was -100 kJ/mol. The Tm in data set [2] amounted to 63.3 °C.
For GCGCACGAAAGTGGCCGC ((((((....)))..))), in data set [1], the folding enthalpy is -81.3 kJ/mol. Further, the Tm in data set [2] came out at 54.1 °C.
Take GCGCACGAAAGTGTACGC ((((((....)))..))): in data set [1], the folding enthalpy is -99.7 kJ/mol. Also, the Tm in data set [2] stood at 53.5 °C.
For the sequence GCGCACGGAAACATGCGC (((((.(....).))))), the folding enthalpy in data set [1] is -157 kJ/mol. Moreover, the Tm in data set [2] is 59 °C.
On the same counts, the results for GCGCACTCGAAAGAGCGC (((..(((....)))))) are -98.7 kJ/mol and 57.1 °C.
On the same counts, the results for GCGCAGCGAAAGCCACGC (((..((....))..))) are -41.3 kJ/mol and 42.4 °C.
In the case of GCGCAGCGAAAGCCGTGC ((.(.((....)).).)), the folding enthalpy in data set [1] was -41 kJ/mol. Besides, the Tm in data set [2] is 46.2 °C.
On the same counts, the results for GCGCAGCGAAAGCGGTGC ((.(.((....)).).)) are -69.1 kJ/mol and 61.5 °C.
On the same counts, the results for GCGCAGCGAAAGCTTCGC (((.(((....))).))) are -151 kJ/mol and 51.4 °C.
On the same counts, the results for GCGCAGGGAAACCCGCAC (.((.((....)).)).) are -71.3 kJ/mol and 37 °C.
Take GCGCATCGAAAGATACGC (((.(((....))).))): the folding enthalpy in data set [1] is -162 kJ/mol. Besides, in data set [2], the Tm was 54.5 °C.
On the same counts, the results for GCGCATGGAAACACGCGC ((((.((....)).)))) are -169 kJ/mol and 56.1 °C.
On the same counts, the results for GCGCATGGAAACATGCAC (.(((((....))))).) are -52.4 kJ/mol and 47.1 °C.
On the same counts, the results for GCGCATGGAAACGTGCGC (((((.(....).))))) are -172 kJ/mol and 66.6 °C.
Turning to GCGCCACGAAAGTGTCGC (((.(((....))).))), the folding enthalpy in data set [1] was -175 kJ/mol. Moreover, in data set [2], the Tm was determined as 63.3 °C.
On the same counts, the results for GCGCCAGCGAAAGCTCGC (((..(((....)))))) are -35.1 kJ/mol and 45 °C.
Regarding GCGCCAGGAAACCAGCGC ((((..(....)..)))), the folding enthalpy in data set [1] is -111 kJ/mol. Besides, the Tm in data set [2] amounted to 51.4 °C.
On the same counts, the results for GCGCCAGGAAACCGGCAC (.(((.(....).))).) are -69.4 kJ/mol and 37.4 °C.
GCGCCCGAAAGGGCCGC ((((((....))).))): the folding enthalpy in data set [1] was -48.1 kJ/mol. In addition, the Tm in data set [2] is 68 °C.
On the same counts, the results for GCGCCCGAAAGGGTCCGC ((((((....)))..))) are -62 kJ/mol and 56.2 °C.
Regarding GCGCCCGAAAGGGTTCGC ((((((....)))..))), the folding enthalpy in data set [1] was -74.2 kJ/mol. Besides, the Tm in data set [2] came out at 54.6 °C.
On the same counts, the results for GCGCCCTCGAAAGAGCGC (((..(((....)))))) are -134 kJ/mol and 54.3 °C.
On the same counts, the results for GCGCCGCGAAAGCAGTGC ((.(.((....)).).)) are -81.4 kJ/mol and 53.5 °C.
Turning to GCGCCGCGAAAGCATCGC (((..((....))..))), in data set [1], the folding enthalpy was -71 kJ/mol. Besides, the Tm in data set [2] turned out to be 51.2 °C.
On the same counts, the results for GCGCCGCGAAAGCGTGGC ((..(((....)))..)) are -62.5 kJ/mol and 51.7 °C.
On the same counts, the results for GCGCCGCGAAAGCTTCGC (((..((....))..))) are -65.4 kJ/mol and 54.7 °C.
For GCGCCGGGAAACCGGCAC (.(((((....))))).), the folding enthalpy in data set [1] was -36.1 kJ/mol. In data set [2], the Tm came to 53.4 °C.
Turning to GCGCCTACGAAAGTACGC (((..(((....)))))), the folding enthalpy in data set [1] was -116 kJ/mol. Besides, in data set [2], the Tm turned out to be 42 °C.
Regarding GCGCCTCGAAAGAGCGC (((.(((....)))))), the folding enthalpy in data set [1] is -150 kJ/mol. In addition, in data set [2], the Tm came out at 67.4 °C.
With GCGCCTGGAAACAGGTGC ((.((((....)))).)), the folding enthalpy in data set [1] is -195 kJ/mol. For the same sequence, in data set [2], the Tm was 64.2 °C.
On the same counts, the results for GCGCCTGGAAACGGGTGC ((.((.(....).)).)) are -194 kJ/mol and 52.3 °C.
On the same counts, the results for GCGCGAGGAAACTCACGC (((.(((....))).))) are -160 kJ/mol and 53.8 °C.
For GCGCGCGAAAGCGACCGC ((((((....)))..))), the folding enthalpy in data set [1] was -70.2 kJ/mol. In addition, the Tm in data set [2] was 54.3 °C.
With GCGCGCGGAAACGCACGC (((.(((....))).))), the folding enthalpy in data set [1] was -137 kJ/mol. In addition, in data set [2], the Tm was found to be 67.8 °C.
On the same counts, the results for GCGCGCGGAAACGCGCAC (.(((((....))))).) are -31.2 kJ/mol and 65.3 °C.
Take GCGCGGCGAAAGCCCTGC ((..(((....)))..)): in data set [1], the folding enthalpy was -56.5 kJ/mol. Also, in data set [2], the Tm was found to be 50.1 °C.
As for GCGCGGCGAAAGCCTAGC ((..(((....)))..)), the folding enthalpy in data set [1] was -112 kJ/mol. Besides, the Tm in data set [2] was found to be 61.1 °C.
As for GCGCGGCGAAAGCGTCGC (((..((....))..))), the folding enthalpy in data set [1] is -82.6 kJ/mol. For the same sequence, the Tm in data set [2] was 63.2 °C.
On to GCGCGGCGAAAGCTACGC (((..((....))..))), for which, in data set [1], the folding enthalpy is -82.8 kJ/mol. In addition, in data set [2], the Tm was 64.1 °C.
GCGCGGCGAAAGCTCCGC (((..((....))..))): the folding enthalpy in data set [1] is -85.1 kJ/mol. For the same sequence, the Tm in data set [2] stood at 58.3 °C.
Consider GCGCGTCCGAAAGGACGC (((..(((....)))))), for which the folding enthalpy in data set [1] was -23.4 kJ/mol. Besides, the Tm in data set [2] worked out at 67.3 °C.

The record behind these values is the array DNA melting data of Ke et al. (doi:10.1101/2024.01.08.574731).
